Experimental data from ChEMBL document CHEMBL1157153, “Novel cyclohexene derivatives as anti-sepsis agents: synthetic studies and inhibition of NO and cytokine production” (Bioorg Med Chem, 2008).

Assays:
RAW264.7 [1] = assay: Suppression of LPS-induced TNFalpha production in mouse RAW264.7 cells; assay type: functional, cell-based
Outline: (§1)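 IC50 is the concentration cutting TNF-α or IL-6 production to 50% of control. Values are means ± SD from three or four experiments.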

RAW264.7 [2] = assay: Suppression of LPS-induced IL6 production in mouse RAW264.7 cells; assay type: functional, cell-based; outline: as §1
RAW264.7 [3] = assay: Suppression of LPS-induced NO production in mouse RAW264.7 cells by fluorometric assay; assay type: functional, cell-based
Outline: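 RAW264.7 cells were seeded at 1 × 10⁵ cells/well and incubated overnight. Supernatant was removed and cells were stimulated with 10 ng/mL LPS plus graded compound concentrations for 20 h at 37 °C, 5% CO₂. The medium was phenol red-free RPMI1640 with 1% heat-inactivated FBS. Compounds came from 10 mM DMF stocks diluted in medium. Supernatant nitrite was read with DAN, then NaOH, as fluorescence at ex 355/em 460 nm.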

Mus musculus [4] = assay: Suppression of LPS-induced serum NO production in mouse endotoxin shock model at 10 mg/kg, iv administered 1 hr before LPS challenge by fluorometric assay
Mus musculus [5] = assay: Suppression of LPS-induced serum NO production in mouse endotoxin shock model at 3 mg/kg, iv administered 1 hr before LPS challenge by fluorometric assay
Mus musculus [6] = assay: Protective effect against lethal septic shock in iv dosed mouse endotoxin shock model; assay type: functional
Outline: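 Mice challenged with a lethal dose of LPS (7 mg/kg ip). Compounds were dissolved in 10% (w/v) glucuronylglucosyl-beta-cyclodextrin sodium salt and given intravenously at 1, 3 and 10 mg/kg, 1 h before LPS. Vehicle-dosed mice served as controls. Survival was recorded for 7 days after challenge and reported as survivors/total. ED50 is given in mg/kg.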

Mus musculus [7] = assay: Suppression of LPS-induced serum NO production in mouse endotoxin shock model at 1 mg/kg, iv administered 1 hr before LPS challenge by fluorometric assay
Mus musculus [8] = assay: Protective effect against lethal septic shock in mouse endotoxin shock model assessed as survival at 10 mg/kg, iv; assay type: functional, organism-based; set-up: dose 10 mg/kg
Outline: (§2)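 Mice got a lethal LPS dose of 7 mg/kg ip. Compound was given iv 1 h before LPS, in 10% (w/v) glucuronylglucosyl-β-cyclodextrin sodium salt. Survival was recorded over 7 days after LPS, with 7–10 mice per group.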

Mus musculus [9] = assay: Protective effect against lethal septic shock in mouse endotoxin shock model assessed as survival at 1 mg/kg, iv; assay type: functional, organism-based; set-up: dose 1 mg/kg; outline: as §2

| Structure (SMILES) | IC50 (RAW264.7 [3]; Mus musculus, RAW264.7) [nM] | other results |
| --- | --- | --- |
| CCOC(=O)C1=CCCCC1S(=O)(=O)C(C)c1ccc(F)cc1Cl (stereo in doubt; 22a) | – | IC50 (RAW264.7 [1]): 42 nM; IC50 (RAW264.7 [2]): 5.8 nM; IC50 (RAW264.7 [3]; raw264.7): 14 nM |
| CCOC(=O)C1=CCCCC1S(=O)(=O)Cc1ccsc1 (stereo not given) | 105 | – |
| CCOC(=O)C1=CCCCC1S(=O)(=O)Cc1ccc(Cl)cc1F (stereo not given) | 104 | – |
| CCOC(=O)C1=CCCC[C@H]1S(=O)(=O)Cc1ccc(F)cc1Cl | – | IC50 (RAW264.7 [1]): 8.3 nM; IC50 (RAW264.7 [2]): 1.5 nM; inhibition in vivo at 10 mg/kg (Mus musculus [4]): 76%; inhibition in vivo at 3 mg/kg (Mus musculus [5]): 54%; ED50 (Mus musculus [6]): 1.85 mg/kg; inhibition in vivo at 1 mg/kg (Mus musculus [7]): 27%; Activity (Mus musculus [8]): Non-toxic |
| CCC(O)C1=CCCCC1S(=O)(=O)Cc1ccc(F)cc1Cl (stereo not given) | > 10000 | – |
| CCOC(=O)C1=CCCCC1S(=O)(=O)Cc1ccc(Cl)c(Cl)c1 (stereo not given) | 53 | – |
| CCOC(=O)C1=CCCCC1S(=O)(=O)Cc1cc2ccccc2o1 (stereo not given) | 134 | – |
| CCOC(=O)C1=CCCCC1S(=O)(=O)C(C)c1ccccc1 (stereo in doubt; 19b) | – | IC50 (RAW264.7 [3]; raw264.7): 1320 nM |
| CCOC(=O)C1=CCCCC1S(=O)(=O)Cc1ccc(Cl)cc1Cl (stereo not given) | 60 | – |
| CCOC(=O)C1=CCCCC1S(=O)(=O)Cc1ccncc1 (stereo not given) | 1410 | – |
| CCOC(=O)C1=CCCCC1S(=O)(=O)Cc1ccc(F)cc1Cl (single isomer, unassigned; (+)) | – | IC50 (RAW264.7 [3]; raw264.7): 5.7 nM |
| CCOC(=O)C1=CCCCC1S(=O)(=O)C(C)c1ccccc1 (stereo in doubt; 19a) | – | IC50 (RAW264.7 [3]; raw264.7): 100 nM |
| CCOC(=O)C1=CCCCC1S(=O)(=O)C(C)c1ccc(F)cc1Cl (single isomer, unassigned; (-)) | – | IC50 (RAW264.7 [3]; raw264.7): 1300 nM |
| CCCCOC(=O)C1=CCCCC1S(=O)(=O)Cc1ccc(F)cc1Cl (stereo not given) | 103 | – |
| CCOC(=O)C1=CCCCC1S(=O)(=O)Cc1ccccc1Cl (single isomer, unassigned; (-)) | – | IC50 (RAW264.7 [3]; raw264.7): 1200 nM |
| CCOC(=O)C1=CCCCC1S(=O)(=O)Cc1cc(Cl)ccc1F (stereo not given) | 23 | – |
| CCOC(=O)C1=CCCCC1S(=O)(=O)Oc1ccc(F)cc1Cl (stereo not given) | 904 | – |
| CCOC(=O)C1=CCCCC1S(=O)(=O)Cc1ccccc1Cl (stereo in doubt; 10e) | – | IC50 (RAW264.7 [3]; raw264.7): 14 nM |

| Structure (SMILES) | IC50 (RAW264.7 [3]; Mus musculus, RAW264.7) [nM] | other results |
| --- | --- | --- |
| CCCOC(=O)C1=CCCCC1S(=O)(=O)Cc1ccc(F)cc1Cl (stereo not given) | 14 | – |
| CCOC(=O)C1=CCCCC1S(=O)(=O)Cc1cc2ccccc2s1 (stereo not given) | 101 | – |
| CCOC(=O)C1=CCCCC1S(=O)(=O)Cc1ccc(F)c(Cl)c1 (stereo not given) | 13 | – |
| CCOC(=O)C1=CCCC[C@H]1S(=O)(=O)[C@@H](C)c1ccc(F)cc1Cl | – | IC50 (RAW264.7 [1]): 20 nM; IC50 (RAW264.7 [2]): 1.8 nM; inhibition in vivo at 10 mg/kg (Mus musculus [4]): 78%; inhibition in vivo at 3 mg/kg (Mus musculus [5]): 55.7%; ED50 (Mus musculus [6]): 5.6 mg/kg; inhibition in vivo at 1 mg/kg (Mus musculus [7]): -10.1%; Activity (Mus musculus [8]): Non-toxic; Activity (Mus musculus [9]): Toxic |
| CCOC(=O)C1=CCCCC1S(=O)(=O)Cc1ccccc1F (stereo not given) | 97 | – |
| CCOC(=O)C1=CCCCC1S(=O)(=O)Cc1cccc(Cl)c1Cl (stereo not given) | 65 | – |
| CCOC(=O)C1=CCCCC1S(=O)(=O)Cc1ccccc1Cl (single isomer, unassigned; (+)) | – | IC50 (RAW264.7 [3]; raw264.7): 11 nM |
| CCOC(=O)C1=CCCCC1S(=O)(=O)Cc1ccc(F)cc1F (stereo not given) | 14 | – |
| CCOC(=O)C1=CCCCC1S(=O)(=O)Cc1ccc(F)cc1Cl (stereo in doubt; (-)-10a) | – | IC50 (RAW264.7 [3]; raw264.7): 10000 nM |
| CC(C)OC(=O)C1=CCCCC1S(=O)(=O)Cc1ccc(F)cc1Cl (stereo not given) | 100 | – |
| CCOC(=O)C1=CCCCC1S(=O)(=O)Cc1ccc(F)cc1Cl (stereo in doubt; 10a) | – | IC50 (RAW264.7 [1]): 21 nM; IC50 (RAW264.7 [2]): 4.8 nM; IC50 (RAW264.7 [3]; raw264.7): 10 nM |
| CCOC(=O)C1=CCCCC1S(=O)(=O)C(CF)c1ccc(F)cc1Cl (stereo in doubt; 26a) | – | IC50 (RAW264.7 [3]; raw264.7): 435 nM |
| CCOC(=O)C1=CCCCC1S(=O)(=O)Cc1coc2ccccc12 (stereo not given) | 106 | – |
| CCOC(=O)C1=CCCCC1S(=O)(=O)Cc1cccc(Cl)c1F (stereo not given) | 12 | – |
| CCCC(=O)C1=CCCCC1S(=O)(=O)Cc1ccc(F)cc1Cl (stereo not given) | 11 | – |
| CCOC(=O)C1=CCCCC1S(=O)(=O)C(C)c1ccc(F)cc1Cl (single isomer, unassigned; (+)) | – | IC50 (RAW264.7 [3]; raw264.7): 4 nM |
| CCOC(=O)C1=CCCCC1S(=O)(=O)C(C)c1ccc(F)cc1Cl (stereo in doubt; 22b) | – | IC50 (RAW264.7 [3]; raw264.7): 102 nM |

Continued, in another order:

| IC50 (RAW264.7 [3]; Mus musculus, RAW264.7) [nM] | Structure (SMILES) | other results |
| --- | --- | --- |
| > 10000 | CCOC(=O)C1=CCCCC1NS(=O)(=O)c1ccc(F)cc1Cl (stereo not given) | – |
| > 10000 | CC(=O)OCC1=CCCCC1S(=O)(=O)Cc1ccc(F)cc1Cl (stereo not given) | – |
| 99 | COC(=O)C1=CCCCC1S(=O)(=O)Cc1ccc(F)cc1Cl (stereo not given) | – |
| 14 | CCOC(=O)C1=CCCCC1S(=O)(=O)Cc1cccc(Cl)c1 (stereo not given) | – |
| 5640 | CCOC(=O)C1=CCCCC1SCc1ccc(F)cc1Cl (stereo not given) | – |
| 1010 | CCOC(=O)C1=CCCCC1S(=O)(=O)Cc1c[nH]c2ccccc12 (stereo not given) | – |
| 64 | CCC(=O)C1=CCCCC1S(=O)(=O)Cc1ccc(F)cc1Cl (stereo not given) | – |
| > 10000 | O=S(=O)(Cc1ccc(F)cc1Cl)C1CCCC=C1CO (stereo not given) | – |
| 101 | CCOC(=O)C1=CCCCC1S(=O)(=O)Cc1ccc(Cl)cc1 (stereo not given) | – |
| 4.5 | CCOC(=O)C1=CCCCC1S(=O)(=O)Nc1ccc(F)cc1Cl (stereo not given) | – |
| 729 | CCOC(=O)C1=CCCCC1S(=O)(=O)C(CF)c1ccc(F)cc1Cl (stereo in doubt; 26b) | – |
| 100 | CCOC(=O)C1=CCCCC1S(=O)(=O)Cc1cccc(F)c1F (stereo not given) | – |
| 101 | CCOC(=O)C1=CCCCC1S(=O)(=O)Cc1ccccc1 (stereo not given) | – |
